Bioassay records deposited in PubChem by The Scripps Research Institute Molecular Screening Center.
Compounds with a hit are over-represented: about 4.6% of the library has one in this group of screens.
CHO parental Ca – signal in parental CHO cells, OX1R antagonist counter-screen; parental CHO-K1, ATP-induced calcium, Fluo-8 fluorescence; inhibition, % at 5.6 µM; actives 0.63% (n = 330,000);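 active means inhibition above that plate's mean sample inhibition plus 3 SD, cut at about 26% in these data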;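 further: 0% = ATP-challenged DMSO wells and 100% = DMSO wells without ATP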
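Material – parental CHO cells · Reagent – ATP stimulus · Compound – single nominal dose of 5.6 µM per compound · Detection – Fluo-8 fluorescence · Read-out basis – percent inhibition of calcium signal · Controls – ATP-challenged DMSO wells low, unchallenged DMSO wells high · Repeats – no replicates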
TAAR1 antag – antagonists of human TAAR1. actives 1.5% (n = 360,000). inhibition, % at 3 µM. CHO RD-HGA16 TAAR1, Fluo-8 calcium fluorescence, antagonist. AID 624466. Q96RJ0;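 active means inhibition above a per-plate cutoff, the mean inhibition of test compounds on that plate plus 3 SD, cut at about 49% in these data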;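 further: 0% = DMSO plus EC80 beta-PEA response and 100% = DMSO alone without agonist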
Target sequence (Q96RJ0 whole entry, looked up): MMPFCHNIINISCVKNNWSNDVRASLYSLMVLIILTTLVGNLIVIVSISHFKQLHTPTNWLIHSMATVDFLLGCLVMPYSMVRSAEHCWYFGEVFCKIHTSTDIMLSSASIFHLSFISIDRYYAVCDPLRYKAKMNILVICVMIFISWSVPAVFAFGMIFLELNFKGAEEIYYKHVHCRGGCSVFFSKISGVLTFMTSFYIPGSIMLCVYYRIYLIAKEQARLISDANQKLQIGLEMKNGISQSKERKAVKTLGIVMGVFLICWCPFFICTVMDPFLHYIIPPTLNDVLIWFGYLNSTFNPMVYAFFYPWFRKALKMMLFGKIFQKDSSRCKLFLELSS
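Assay system: RD-HGA16 CHO cells with stable hTAAR1 and Gα16 / Reagent: EC80 β-phenethylamine stimulus / Doses: 3 µM, single point / Timing: dye loading 75 min at 37 °C, then 30 min room temperature / Measured by: Fluo-8 intracellular calcium dye fluorescence, real-time kinetic reads / Controls: vehicle wells and EC80 agonist wells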
OX1R antag-1 – OX1R (human) antagonism; O43613; OX1R-expressing cells, FRET antagonist read-out; inhibition, % at 6.6 µM; actives 1.8% (n = 330,000); AID 485270; in the data active means inhibition mostly above about 38%, no sharp cut-off; inactive means mostly below about 40%;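 further: 0% = agonist challenge alone and 100% = reference antagonist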
OX1R antag-2 – human HCRTR1 antagonism; CHO/OX1R cells, Fluo-8 calcium fluorescence, orexin A; actives 0.43% (n = 330,000); inhibition, % at 5 µM; O43613; AID 434989;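 active means inhibition above its plate's threshold, mean inhibition of all tested compounds on the plate plus 3 SD, cut at about 37% in these data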;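 further: 0% = orexin A challenge wells and 100% = SB-334867-A antagonist wells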
GPR7 antag – antagonists of human GPR7 (neuropeptides B/W receptor 1). P48145. GPR7-expressing cells, fluorescence antagonist assay. inhibition, % at 4.4 µM. actives 1.1% (n = 290,000); in the data active means inhibition above about 16%, passing the limit was not always enough;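 further: cells stimulated with the agonist NPW; 0% = agonist with vehicle and 100% = vehicle without agonist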
Target sequence (P48145 whole entry, looked up): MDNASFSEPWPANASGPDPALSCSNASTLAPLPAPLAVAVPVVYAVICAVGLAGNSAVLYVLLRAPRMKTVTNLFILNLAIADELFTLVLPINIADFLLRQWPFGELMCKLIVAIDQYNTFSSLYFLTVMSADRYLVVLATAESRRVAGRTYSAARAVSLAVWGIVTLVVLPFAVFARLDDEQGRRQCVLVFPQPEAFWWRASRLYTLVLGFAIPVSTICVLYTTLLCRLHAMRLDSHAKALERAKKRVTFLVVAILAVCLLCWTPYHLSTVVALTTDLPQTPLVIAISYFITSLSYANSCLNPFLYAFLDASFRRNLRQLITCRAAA
TAAR1 ag – agonists of human TAAR1. CHO RD-HGA16 TAAR1, Fluo-8 calcium fluorescence; vehicle wells 0%, saturating PEA agonist 100%. activation, % at 3 µM. actives 0.99% (n = 360,000). AID 624467;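 active means activation above the mean activation of all test compounds in the run plus 3 SD, cut at about 38% in these data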
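Test system: RD-HGA16 (CHO) cells co-expressing Gα16 and hTAAR1; dosing: one-point dosing at 3 µM (nominal); timing: 17-24 h seeding, 75 min 37 °C dye, 30 min RT; signal: kinetic Fluo-8 calcium fluorescence; read-out basis: % activation relative to PEA EC100 response; controls: DMSO and PEA EC100; replicates: n 1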
OX1R HTRF confirm – OX1R (human) antagonism, HTRF confirmed; actives 49% (n = 1,800); OX1R-expressing cells, HTRF antagonist assay; shares compounds with OX1R antag-1; inhibition, % at 6.6 µM; in the data active means inhibition above about 55%;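 further: CHO cells expressing OX1R stimulated with orexin A at about EC80; 0% = agonist challenge alone and 100% = reference antagonist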
CHO-K1 HTRF – counter-screen for OX1R antagonists: effect in parental CHO-K1 cells; shares compounds with OX1R antag-1; HTRF counterscreen; inhibition, % at 6.6 µM; actives 48% (n = 1,800); AID 493232; in the data active means inhibition above about 17%;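 further: 0% = agonist challenge with vehicle and 100% = vehicle alone without agonist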
An asterisk follows results filed as active; / = no result shown; ! = a repeat was not active.

SMILES	CHO parental Ca	TAAR1 antag	OX1R antag-1	OX1R antag-2	GPR7 antag	TAAR1 ag	OX1R HTRF confirm	CHO-K1 HTRF
O=C(NCCc1ccccc1)C(=O)NC1CCCCC1	0	-9	38	-6	9	7	/	/
COc1ccc(-c2csc(Nc3ncccc3C)n2)cc1OC	-23	-3	84*	24	-16	2	73*	11
COc1ccc2c(c1)C(=O)CC(c1ccc3c(c1)OCCO3)O2 (centres undefined)	-4	7	15	-36	13	-1	/	/
CCN(CC)C(=O)C1CCCN(c2ccc([N+](=O)[O-])cc2/C=N/NC(=O)c2cccc(O)c2)C1 (centres undefined)	-26	18	33	-39	-3	10	/	/
Cc1ncc(CO)c2cc(C(N)=O)c(=Nc3ccccc3)oc12	-13	2	150*	-19	6	9	31	42*
CCOC(=O)c1sc(N)c(C(=O)OC)c1C	-8	-15	17	0	19	1	/	/
O=[N+]([O-])c1cccc(-c2ccc3nnc(SCc4ccccn4)n3n2)c1	-11	-7	77*	-18	-6	3	45	36*
CCOCCCNC(=O)C(c1ccc(OC)cc1)N(Cc1ccc2c(c1)OCO2)C(=O)c1ccccn1 (centres undefined)	-13	-4	17	-24	-7	6	/	/
COc1ccc2cc(C(N)=O)/c(=N/NC(=O)c3ccco3)oc2c1	-3	11	79*	-7	-7	2	54	11
CC(C)[C@H](NC(=O)OCc1ccccc1)C(=O)OCC(=O)NC1(C#N)CCCC1	-6	7	39	-16	-6	1	/	/
O=[N+]([O-])c1ccc(NCCCN2CCOCC2)c([N+](=O)[O-])c1	9	0	171*	-13	-11	2	46	72*
CCc1c(-c2ccc(F)cc2F)ncn1CCc1ccccc1OC	/	1	/	/	/	15	/	/
CNCc1ccc(OCc2ccccc2)c(OC)c1	-13	11	6	-12	-7	2	/	/
O=C(CSc1ccc([N+](=O)[O-])cn1)Nc1ccc2[nH]c(=O)[nH]c2c1	-3	-19	93*	5	7	2	28	24*
Cn1c(CSCc2ccc(F)cc2)nnc1SCC(=O)Nc1nccs1	-9	35	12	-16	8	20	/	/
O=C(O)c1ccccc1NS(=O)(=O)c1ccc(NN=Cc2cccc(Cl)c2)c([N+](=O)[O-])c1	-15	-21	10	-9	/	2	/	/
CC(C)OCCCNC(=O)c1ccc2c(c1)S(=O)(=O)c1ccccc1C2=O	-11	14	85*	-15	-7	4	45	41*
CCN(CC(=O)Nc1ccc(NC(C)=O)cc1)C(=O)/C=C/c1ccc(S(=O)(=O)N2CCCCCC2)cc1	-6	-8	-6	7	-6	1	/	/
O=C(N/N=C/c1ccc([N+](=O)[O-])o1)C1CC1	-11	-1	127*	-5	3	3	58*	75*
CCNC(=O)c1ccc2c(c1)S(=O)(=O)c1ccccc1C2=O	-21	9	189*	-16	-14	1	49	67*
C=CCNC(=O)c1ccc2c(c1)S(=O)(=O)c1ccccc1C2=O	-12	2	126*	-23	/	5	58*	58*
O=C(NCc1cccnc1)c1ccc(Cl)cc1[N+](=O)[O-]	-21	-3	77*	-16	-5	6	41	33*
O=C(O)COc1ccccc1/C=C1\SC(=S)N(/N=C/c2ccccc2O)C1=O	6	-12	98*	-1	-8	5	70*	46*
Cc1ccc2c(c1)N(CC(=O)NC1CCCCC1C)C(=O)CO2 (centres undefined)	-14	16	111*	-12	-6	0	37	-2
O=C(O)COc1c(Cl)cc(/C=C2/NC(=O)NC2=O)cc1Br	-9	11	88*	-15	-13	1	42	37*
SMILES	CHO parental Ca	TAAR1 antag	OX1R antag-1	OX1R antag-2	GPR7 antag	TAAR1 ag	OX1R HTRF confirm	CHO-K1 HTRF
CCOn1c(=O)c(-c2ccc(OC)cc2)[n+]([O-])c2ccccc21	-19	-2	121*	-15	11	2	35	38*
CC(C)C[C@H](NC(=O)N1CC(=O)Nc2ccccc21)C(=O)N[C@H](Cc1c[nH]c2ccccc12)C(=O)O	-19	3	18	-5	-2	1	/	/
O=C(CCCN1C(=O)C(c2ccccc2)Oc2cccnc21)NCc1ccccc1F (centres undefined)	-17	-6	7	-12	-2	1	/	/
O=C(Nc1ccc2nsnc2c1)N1CCCCCC1	-8	10	87*	-3	9	0	35	27*
COC(=O)c1c(=O)n(O)c2ccc(OC)cc2[n+]1[O-]	-11	/	88*	-12	-6	/	33	47*
COc1ccc(CNc2nc(SCC(=O)NCc3ccco3)nc3ccccc23)cc1	-2	-16	79*	7	-1	3	24	1
COc1ccc2nc(NCc3cccnc3)sc2c1	-11	5	23	-12	-20	2	/	/
COc1cc(NC(=O)Nc2ccc(Cl)c(Cl)c2)c(C(=O)O)cc1OC	-11	2	35	-7	7	-1	/	/
CN(C)CC(O)COc1cccc(OCC(O)CN(C)C)c1 (centres undefined)	7	10	12	-6	-9	3	/	/
O=C1C(NS(=O)(=O)c2ccc(Cl)cc2)=C(N2CCCCC2)C(=O)c2ccccc21	-38	26	111*	-29	0	4	41	41*
CC1CCN(CCNC(=O)CN(C)S(=O)(=O)c2cccc3nsnc23)CC1	14	-16	149*	-8	-2	0	22	29*
COc1ccc(C(=O)c2ccccc2)c2c(O)ccc(C(=O)c3ccccc3)c12	6	11	104*	18	-5	13	60*	6
CCN1CCN(C2=C(NS(=O)(=O)c3ccc(Br)cc3)C(=O)c3ccccc3C2=O)CC1	-8	-11	95*	-25	-8	3	70*	88*
Cc1cccc(C(=O)NC(NCc2ccco2)C(Cl)(Cl)Cl)c1 (centres undefined)	-17	9	29	-14	-18	-4	/	/
COc1ccc(CNC(=O)CN2C(=O)NC(C)(c3cccc4ccccc34)C2=O)cc1OC (centres undefined)	-17	14	8	-9	-17	1	/	/
CCOCCCNc1nc2nc3ccc(C)cn3c(=O)c2cc1C(=O)NCC1CCCO1 (centres undefined)	11	18	112*	-9	4	0	44	78*
